Test [1] has as its target T1, Transient receptor potential cation channel subfamily V member 1 (Homo sapiens, UniProt Q8NER1). The experiment in a line: Inhibition of human transient receptor potential vanilloid 1 receptor (n=6). The gist of the method:
(§1)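 FLIPR Ca2+ influx in Fluo-3-loaded HEK293 cells stably expressing human or rat TRPV1. Compound was added at 0.3 nM–30 µM final, in half-log steps, for 3 min before capsaicin. Capsaicin was 15 nM final for human; for rat it was 15 nM, or 100 nM in later runs. Signal was the smaller of peak and end fluorescence after basal subtraction. IC50 came from a four-parameter logistic fit.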

Test [2] concerns the target T2, Transient receptor potential cation channel subfamily V member 1 (Rattus norvegicus, UniProt O35433). The experiment in a line: Inhibition of rat transient receptor potential vanilloid 1 receptor (n=3). The essentials:
as §1

Test [3] addresses T2, Transient receptor potential cation channel subfamily V member 1. The experiment in a line: Effective concentration against rat transient receptor potential vanilloid 1 receptor (n=6). The gist of the method: (§2)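 HEK293 cells stably expressing human or rat TRPV1 were loaded with 4 µM Fluo-3/AM for 60 min at room temperature. Cells were held in HEPES buffer, pH 7.45, with 2 mM CaCl2. Capsaicin-like Ca2+ flux was read on FLIPR with compounds up to 30 µM. Counts were basal-subtracted. Values came from a four-parameter Hill fit, as mean ± SEM.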

The target in test [4] is T1, Transient receptor potential cation channel subfamily V member 1. The experiment in a line: Effective concentration against human transient receptor potential vanilloid 1 receptor (n=3). The gist of the method: as §2
Test [5] has the same target. The experiment in a line: Percentage efficacy against human transient receptor potential vanilloid 1 receptor (n=3). The gist of the method:
(§3)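 FLIPR Ca2+ flux in HEK293 cells stably expressing human TRPV1 or rat TRPV1, grown in DMEM with 10% FBS. Cells were seeded, incubated overnight, then loaded with 4 µM Fluo-3/AM and 0.01% Pluronic-F127 for 60 min at room temperature. Assay buffer was HEPES-buffered saline with 2 mM CaCl2, pH 7.45. Intracellular Ca2+ was read during compound exposure, 0.3 nM–30 µM in half-log steps. Signal was basal-subtracted, taking the smaller of the peak and end-of-incubation values.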

In test [6] the target is Transient receptor potential cation channel subfamily V member 1 (Rattus norvegicus) (UniProt O35433). The experiment in a line: Percentage efficacy against rat transient receptor potential vanilloid 1 receptor (n=3). The gist of the method:
as §3

Test [7] concerns the target T1, Transient receptor potential cation channel subfamily V member 1. The experiment in a line: Inhibition of human transient receptor potential vanilloid 1 receptor (n=5). The gist of the method:
as §1

Test [8] deals with T2, Transient receptor potential cation channel subfamily V member 1. The experiment in a line: Effective concentration against rat transient receptor potential vanilloid 1 receptor (n=3). The gist of the method:
as §2

The target of test [9] is T1, Transient receptor potential cation channel subfamily V member 1. The experiment in a line: Inhibition of human transient receptor potential vanilloid 1 receptor (n=3). The gist of the method:
(§4)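 FLIPR Ca2+ influx in Fluo-3-loaded HEK293 cells stably expressing human or rat TRPV1. Compound was added at 0.3 nM–30 µM final, in half-log steps, for 3 min before capsaicin. Signal was the smaller of peak and end fluorescence after basal subtraction. IC50 came from a four-parameter logistic fit.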

The target is the same in test [10]. The experiment in a line: Inhibition of human transient receptor potential vanilloid 1 receptor (n=4). The gist of the method:
as §4

Test [11] has as its target T2, Transient receptor potential cation channel subfamily V member 1. The experiment in a line: Inhibition of rat transient receptor potential vanilloid 1 receptor (n=2). The gist of the method:
as §4

The species named for another test is Rattus norvegicus. The experiment in a line: Effective dose to produce maximal thermal desensitization in rat at 5 ug.
The target of test [12] is T1, Transient receptor potential cation channel subfamily V member 1. The experiment in a line: Effective concentration against human transient receptor potential vanilloid 1 receptor (n=6). The gist of the method:
as §2

Test [13] deals with T2, Transient receptor potential cation channel subfamily V member 1. The experiment in a line: Inhibition of rat transient receptor potential vanilloid 1 receptor (n=4). The gist of the method:
as §1

The target is the same in test [14]. The experiment in a line: Effective concentration against rat transient receptor potential vanilloid 1 receptor (n=2). The gist of the method:
as §2

Test [15] has as its target T1, Transient receptor potential cation channel subfamily V member 1. The experiment in a line: In vitro inhibition of PMA-activated human TRPV1 receptor in [Ca2+] influx assay. The essentials:
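Human TRPV1-HEK293 cells were loaded with Fluo-3 and preincubated with compound for 3 min. They were then stimulated with 300 nM PMA, and fluorescence was monitored for 5–10 min on FLIPR. IC50 came from a four-parameter logistic fit.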

Test [16] shares this target. The experiment in a line: In vitro inhibition of anandamide activated human TRPV1 receptor in [Ca2+] influx assay.
Test [17] addresses T2, Transient receptor potential cation channel subfamily V member 1. The experiment in a line: In vitro inhibition of acid activated rat TRPV1 receptor in [Ca2+] influx assay. The gist of the method:
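Rat TRPV1-HEK293 cells loaded with Fluo-3 were challenged for about 5 min with pH 5.8–6.0 solution to raise basal Ca2+.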

In test [18] the target is T1, Transient receptor potential cation channel subfamily V member 1. The experiment in a line: Inhibition of human transient receptor potential vanilloid 1 receptor (n=2). The gist of the method: as §1
Test [19] has the same target. The experiment in a line: Effective concentration against human transient receptor potential vanilloid 1 receptor (n=2). The essentials:
as §2

The target is the same in test [20]. The experiment in a line: Percentage efficacy against human transient receptor potential vanilloid 1 receptor (n=2). The gist of the method:
as §3

For test [21] the target is unchanged. The experiment in a line: Effective concentration against human transient receptor potential vanilloid 1 receptor (n=6); Inactive. The essentials:
as §2

Values joined by “and” are separate entries in the source; they are usually repeats but may differ in a detail not shown here. Equal values may be shown once. A value given as a limit tells only on which side of the number the result lay.

T1 sequence (Q8NER1 whole entry): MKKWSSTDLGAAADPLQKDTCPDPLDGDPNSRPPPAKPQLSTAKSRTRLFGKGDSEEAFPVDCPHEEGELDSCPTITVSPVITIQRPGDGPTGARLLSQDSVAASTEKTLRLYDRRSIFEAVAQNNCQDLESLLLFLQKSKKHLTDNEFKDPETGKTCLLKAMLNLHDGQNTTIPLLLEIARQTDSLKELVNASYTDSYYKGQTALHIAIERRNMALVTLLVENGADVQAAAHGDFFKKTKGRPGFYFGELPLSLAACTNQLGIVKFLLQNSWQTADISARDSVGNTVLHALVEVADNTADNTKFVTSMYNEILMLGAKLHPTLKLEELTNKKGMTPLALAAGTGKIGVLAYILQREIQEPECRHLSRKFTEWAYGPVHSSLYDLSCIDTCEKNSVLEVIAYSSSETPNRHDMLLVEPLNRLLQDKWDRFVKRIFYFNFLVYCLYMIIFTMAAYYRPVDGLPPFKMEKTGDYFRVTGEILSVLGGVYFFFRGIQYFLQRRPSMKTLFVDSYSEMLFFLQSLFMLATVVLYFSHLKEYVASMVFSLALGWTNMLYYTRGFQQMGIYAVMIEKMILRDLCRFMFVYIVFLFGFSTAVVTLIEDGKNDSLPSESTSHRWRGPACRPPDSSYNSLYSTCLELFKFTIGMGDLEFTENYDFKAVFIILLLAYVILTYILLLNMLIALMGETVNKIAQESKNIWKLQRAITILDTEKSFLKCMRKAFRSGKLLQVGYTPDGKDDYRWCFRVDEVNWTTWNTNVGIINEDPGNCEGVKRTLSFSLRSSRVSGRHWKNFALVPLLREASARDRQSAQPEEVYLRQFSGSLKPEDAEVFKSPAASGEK
Chain of Transient receptor potential cation channel subfamily V member 1 (Rattus norvegicus) (O35433 whole entry): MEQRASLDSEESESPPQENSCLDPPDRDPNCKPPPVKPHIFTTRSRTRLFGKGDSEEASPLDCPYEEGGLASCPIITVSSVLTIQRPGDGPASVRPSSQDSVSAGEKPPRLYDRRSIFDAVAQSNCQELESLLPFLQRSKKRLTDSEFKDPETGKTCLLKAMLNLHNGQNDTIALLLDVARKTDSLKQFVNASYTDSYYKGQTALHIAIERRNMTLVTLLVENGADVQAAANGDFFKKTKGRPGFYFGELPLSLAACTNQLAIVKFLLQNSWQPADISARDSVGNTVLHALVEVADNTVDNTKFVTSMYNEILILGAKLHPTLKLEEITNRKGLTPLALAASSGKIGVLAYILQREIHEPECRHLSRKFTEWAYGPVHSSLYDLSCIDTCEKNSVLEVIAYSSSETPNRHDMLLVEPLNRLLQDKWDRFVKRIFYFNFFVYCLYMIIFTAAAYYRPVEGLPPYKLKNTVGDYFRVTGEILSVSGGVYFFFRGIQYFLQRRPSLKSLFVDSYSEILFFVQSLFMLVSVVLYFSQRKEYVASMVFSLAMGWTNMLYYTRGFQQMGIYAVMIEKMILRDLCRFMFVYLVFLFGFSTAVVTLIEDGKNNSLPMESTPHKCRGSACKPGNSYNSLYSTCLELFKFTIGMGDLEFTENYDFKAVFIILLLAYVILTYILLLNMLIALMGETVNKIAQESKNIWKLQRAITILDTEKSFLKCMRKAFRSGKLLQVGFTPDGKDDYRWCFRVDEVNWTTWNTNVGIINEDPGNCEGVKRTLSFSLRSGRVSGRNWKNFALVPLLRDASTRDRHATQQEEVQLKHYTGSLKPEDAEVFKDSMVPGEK
T2 sequence (O35433 whole entry): as above

As usually defined, the IC50 is the concentration that inhibits the measured activity by half. Read a low IC50 as greater potency. For the molecule `O=C(Nc1cccc2cccnc12)N1CCN(c2ncccc2C(F)(F)F)CC1`, the half-inhibitory concentration (IC50) in test [1] was 8130 nM; in [2], 14700 nM.

The term EC50 denotes the concentration at which the effect is half-maximal. Consider `O=C(Nc1cccc2ncccc12)N1CCN(c2ncccc2C(F)(F)F)CC1`, for which the results for the half-maximal effective concentration (EC50) in test [3] and in [4] were 8300 nM and 5260 nM, respectively. In addition, the Efficacy in test [5] was determined as 36%; in test [6], 2%.

Take `O=C(Nc1cnc2ccccc2c1)N1CCN(c2ncccc2C(F)(F)F)CC1`: the IC50 in [7] was found to be 526 nM; in [2] it was 2300 nM.

For the molecule `O=C(Nc1ccc(C(F)(F)F)cc1)N1CCN(c2cccnc2)CC1`, the EC50 in test [8] was determined as 2670 nM. In addition, the IC50 in test [9] is 5030 nM. In [6], the Efficacy came out at 18%.

As for `O=C(Nc1ccncc1)N1CCN(c2ncccc2C(F)(F)F)CC1`, the EC50 in test [8] was 1280 nM; in test [4], 1160 nM. The Efficacy in [5] came out at 120%; in test [6], 100%.

As to `CC1CN(c2ncccc2C(F)(F)F)CC(C)N1C(=O)Nc1ccc(C(F)(F)F)cc1` (stereo not given), the IC50 in [10] turned out to be 2450 nM; in test [2], 3720 nM.

Consider `O=C(Nc1ccc(C(F)(F)F)cc1)N1CCCN(c2ncccc2C(F)(F)F)CC1`, for which the concentration for half-maximal inhibition (IC50) in [11] is 1180 nM; in test [9], 538 nM.

With `COc1cc(CNC(=O)CCCC/C=C/C(C)C)ccc1O` [CAPSAICIN], in the test listed under Rattus norvegicus, the ED50 came out at 3 µg.

Molecule `O=C(Nc1ccc(C(F)(F)F)cc1)N1CCN(c2ccccn2)CC1` returned an IC50 in [2] of 863 nM.

`O=C(Nc1ccc(C(F)(F)F)cc1)N1CC2CC1CN2c1ncccc1C(F)(F)F` (stereo not given): the concentration for half-maximal inhibition (IC50) in [10] and in test [11] was more than 10000 nM throughout.

For the molecule `Cc1cccnc1N1CCN(C(=O)Nc2ccc(Cl)cc2)CC1`, the IC50 is 113 nM in [10] and 409 nM in test [2].

As for `O=C(Nc1ccc(Cl)cc1)N1CCN(c2ccncc2)CC1`, the 50% effective concentration (EC50) was 3600 nM in [3] and 7240 nM in test [12]. The figures for the Efficacy in test [5] and in [6] were 100% and more than 40%, respectively.

Take `Cc1cccnc1C1CCN(C(=O)Nc2ccc(C(F)(F)F)cc2)CC1`: the IC50 is 2170 nM in [10] and 390 nM in test [13]. The molecule further showed an EC50 in [14] of 1960 nM.

`O=C(Nc1ccc(C(F)(F)F)cc1)NC1CCN(c2ncccc2C(F)(F)F)CC1`: in test [11], the IC50 was determined as 4360 nM.

For `O=C(Nc1ccc2ncccc2c1)N1CCN(c2ncccc2C(F)(F)F)CC1`, the results for the half-maximal inhibitory concentration (IC50) in test [10] and in [11] were 908 nM and 3980 nM, respectively.

Consider `Oc1cc2c(cc1O)CN(C(=S)NCCc1ccc(Cl)cc1)CCC2` [CAPSAZEPINE], for which the IC50 in [15] was 5 nM and 3 nM; in test [16], 4 nM and 3 nM (2×); in test [11], 365 nM; in [17], 13 nM; in test [7], 74 nM.

In the case of `O=C(Nc1ccccn1)N1CCN(c2ncccc2C(F)(F)F)CC1`, the half-maximal inhibitory concentration (IC50) is 12100 nM in test [18] and more than 10000 nM in [2].

With `Cc1ccccc1C1CCN(C(=O)Nc2ccc(C(F)(F)F)cc2)CC1`, the EC50 in test [19] is 1930 nM; in [14] it was 1720 nM. Also, the Efficacy amounted to 8% in test [20] and 86% in [6].

Turning to `O=C(Nc1ccc(C(F)(F)F)cc1)C1CCN(c2ncccc2C(F)(F)F)CC1`, the IC50 was more than 10000 nM in test [11] and 965 nM in test [18].

`Cc1cccnc1N1CCN(C(=O)Nc2ccc(C(F)(F)F)cc2)CC1`: the values for the IC50 in test [9] and in test [2] were 290 nM and 194 nM, respectively.

`O=C(Nc1ccc(C(F)(F)F)cc1)N1CCN(c2ncccc2C(F)(F)F)CC1`: the IC50 in test [13] was found to be 90 nM.

With `O=C(Nc1cc2ccccc2cn1)N1CCN(c2ncccc2C(F)(F)F)CC1`, the half-inhibitory concentration (IC50) is 1010 nM in test [11] and 367 nM in test [9].

Regarding `CC1CN(c2ncccc2C(F)(F)F)CCN1C(=O)Nc1ccc(C(F)(F)F)cc1` (stereo not given), the figures for the IC50 in [10] and in [13] were 64 nM and 104 nM, respectively.

As to `O=C(Nc1cccc2cnccc12)N1CCN(c2ncccc2C(F)(F)F)CC1`, the half-maximal inhibitory concentration (IC50) in test [10] was 2280 nM; in test [2], more than 10000 nM. It took 7290 nM to reach a half-maximal effect in test [8] (EC50). In addition, the Efficacy in test [6] came to 11%.

As to `O=C(Nc1ccc(C(F)(F)F)cc1)NC1CCN(c2ncccc2C(F)(F)F)C1` (stereo not given), the values for the IC50 in [9] and in test [2] were more than 10000 nM and 13100 nM, respectively. The EC50 in test [21] is more than 10000 nM.

Take `O=C(Nc1ccc([N+](=O)[O-])cc1)N1CCN(c2ncccc2C(F)(F)F)CC1`: the half-inhibitory concentration (IC50) in [16] is 6 nM and 4 nM and 3 nM; in test [1], 74 nM; in [2], 100 nM.

Values taken from ChEMBL document CHEMBL1142724 (J Med Chem, 2005).
